Screening results: PubChem BioAssay, several laboratories
MIN6 prolif – induces beta-cell replication in MIN6 cells; MIN6 cells proliferation, ATPlite luminescence, 48 h; cells starved in 0.2% serum; 100% = growth in 10% serum; proliferation, % at 10 µM; 330,000 compounds, 0.29% hits;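 active = compounds whose signal lies at least 3.5 SD above the mean of all wells on their plate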;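 note: 0% = DMSO-treated cells in low-serum medium and 100% = 10% serum control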
TLR9-MyD88 inh – blocks human TLR9 binding to MyD88; CHO BLA complementation TLR9-MyD88, CCF4 FRET ratio; inhibition, % at 4.98 µM; 340,000 compounds, 0.21% hits; AID 504734;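 active = inhibition above the mean over all tested compounds plus 3 SD, cut at about 21% in these data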;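 note: 0% = DMSO only wells and 100% = clavulanate BLA inhibitor control wells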
MC4R antagonist – antagonists of human melanocortin 4 receptor (MC4R) | MC4R-expressing cells, MTII-stimulated cAMP, LANCE TR-FRET | inhibition, % at 6.5 µM | 360,000 compounds, 0.48% hits | AID 540295 | P32245;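 active = inhibition above its plate's cutoff, the mean of tested wells on that plate plus 3 SD, cut at about 29% in these data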;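 note: 0% = Melanotan II alone and 100% = Melanotan II plus saturating MCL0020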
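Material – human MC4R-expressing U2OS cells · Repeats – no replicates · Detection – TR-FRET with Eu-cAMP and labeled anti-cAMP, 671 nm · Times – compound 30 min, challenge 1 h, detection 1 h · Compound – single nominal compound dose of 6.5 µM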
TLR4 MyD88 comp – blocks binding of human TLR4 to MyD88 | O00206+Q99836 | HeLa CL3-4 TLR4/MyD88 BLA complementation, FRET ratio | inhibition, % at 8.4 µM | 200,000 compounds, 0.18% hits | AID 861; in the data active = inhibition above about 25%;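 note: 0% = vehicle and 100% = reference inhibitor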
NOD2 RIPK2 PPI – NOD2-RIPK2 protein interaction inhibition; O43353; CHO BLA complementation NOD2-RIPK2, CCF4 ratio; inhibition, % at 4.98 µM; 360,000 compounds, 0.38% hits; AID 624267; in the data active = inhibition above about 21%;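 note: 0% = vehicle only and 100% = reference blocker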
Target sequence (O43353 whole entry, looked up): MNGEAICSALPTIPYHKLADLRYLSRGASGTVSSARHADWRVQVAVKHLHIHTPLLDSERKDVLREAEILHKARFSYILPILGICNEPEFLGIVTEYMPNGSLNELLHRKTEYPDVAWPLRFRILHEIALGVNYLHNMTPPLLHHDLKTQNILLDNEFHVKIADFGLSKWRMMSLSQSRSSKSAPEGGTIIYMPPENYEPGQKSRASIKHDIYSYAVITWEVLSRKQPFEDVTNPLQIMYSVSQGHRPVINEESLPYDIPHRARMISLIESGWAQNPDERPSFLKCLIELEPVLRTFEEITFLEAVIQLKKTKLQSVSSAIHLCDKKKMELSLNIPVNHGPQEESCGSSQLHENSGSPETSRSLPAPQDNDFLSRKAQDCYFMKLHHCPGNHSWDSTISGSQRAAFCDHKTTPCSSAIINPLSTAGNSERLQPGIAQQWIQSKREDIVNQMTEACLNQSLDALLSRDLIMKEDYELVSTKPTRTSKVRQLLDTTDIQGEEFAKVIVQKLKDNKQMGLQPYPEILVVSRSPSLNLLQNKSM
MC4R ag barr – human MC4R agonism via beta-arrestin. P32245. U2OS MC4R beta-arrestin complementation, luminescence; percent of melanotan II response, DMSO zero. activation, % at 8.9 µM. 360,000 compounds, 0.98% hits;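 active = activation above a per-plate cutoff, the mean activation of sample wells on that plate plus 3 SD, cut at about 8% in these data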
NOD2 RIPK2 conf – confirmation of human NOD2-RIPK2 interaction inhibitors; shares compounds with NOD2 RIPK2 PPI; CHO cells, NOD2-RIPK2 BLA complementation, CCF4 FRET; inhibition, % at 4.98 µM; 1,200 compounds, 70% hits; AID 624370;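 active = mean inhibition across replicates above a set limit taken from the earlier primary screen, cut at about 21% in these data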;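 note: 0% = DMSO-only wells and the high end = clavulanate BLA-blocked wells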
NOD2 BLA counter – hits BLA reporter in NOD2-RIPK2 inhibitor counterscreen; shares compounds with NOD2 RIPK2 PPI; CHO BLA reporter, CCF4 FRET ratio; inhibition, % at 4.98 µM; 1,200 compounds, 57% hits;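 active = mean inhibition above the low-control mean inhibition plus three low-control SD, cut at about 11% in these data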;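 note: 0% = DMSO only wells and 100% = clavulanate high control wells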
Numbers without * were called inactive; nt = not tested or not shown; ! = a repeat was not active. Rows were chosen to be rich in hits. Some 2.1% of all compounds tested hit in one or more screens of this group.

SMILES	MIN6 prolif	TLR9-MyD88 inh	MC4R antagonist	TLR4 MyD88 comp	NOD2 RIPK2 PPI	MC4R ag barr	NOD2 RIPK2 conf	NOD2 BLA counter
Cc1cccc(NC(=O)[C@H](Cc2ccccc2)NC(=O)OCc2ccccc2)c1	1.5	-8.3	7.3	-12.3	-2.6	3.5	nt	nt
CN(C)c1ccc(C=Cc2nccc3ccccc23)cc1	nt	nt	nt	nt	75.3*	nt	36.8*	46.2*
COc1ccc(CNC(=O)c2nc(S(=O)(=O)Cc3ccccc3)ncc2Cl)cc1	-6.9	7.8	12.9	nt	61.7*	-2.6	62.7*	15.4*
O=S(=O)(c1ccccc1)N1CCN(C(=S)Nc2ccccc2Cl)CC1	-2.3	-14.3	-1.2	nt	-3.0	2.3	nt	nt
C=C(CN(C)C)C(=O)c1ccc(OC2OC(COC(C)=O)C(OC(C)=O)C(OC(C)=O)C2OC(C)=O)cc1 (configuration not stated)	nt	7.8	-27.4	nt	26.8*	-1.2	73.7*	24.3*
O=C(COC(=O)CNC(=O)c1sc2ccccc2c1Cl)Nc1c(Cl)cc(Cl)cc1Cl	0.1	-11.8	5.0	-3.8	-0.1	4.0	nt	nt
CCOC(=O)/C(C#N)=C1/C=Nc2ccccc2N1	-0.2	0.9	-8.9	-2.4	5.3	-0.7	nt	nt
CCN1C/C(=C/c2ccc(N3CCOCC3)cc2)C(=O)/C(=C/c2ccc(N3CCOCC3)cc2)C1	nt	7.6	-7.5	19.7	22.8*	-1.7	38.7*	34.1*
CCN1CCN(c2ccc(NC(=O)COc3ccc([N+](=O)[O-])cc3)cc2)CC1	-3.4	-0.2	1.1	nt	21.0*	-1.5	-1.7	-2.0
O=C(NC1CC1)C1CC(=O)N(c2cccc(Cl)c2Cl)C1 (configuration not stated)	-3.6	-0.1	14.4	nt	7.3	-0.9	nt	nt
COc1ccc2c(c1)OC[C@H]1[C@H]2N2C(=O)[C@H](C)NC(=O)[C@@]2(C)[C@H]1c1ccccc1	-3.1	-1.1	7.6	nt	-1.1	-2.5	nt	nt
Cc1ccc(C(=O)C(C)N2C(=O)NC(C)(c3ccccc3)C2=O)cc1 (configuration not stated)	-4.2	5.3	0.6	-2.6	-4.7	1.1	nt	nt
C=C1CC(Cn2cc(Br)c(=O)[nH]c2=O)(c2ccc(-c3ccccc3)cc2)OC1=O (configuration not stated)	nt	9.4	5.6	nt	79.3*	-1.5	71.0*	8.5
COc1cccc(-c2nnc3sc(-c4ccccc4)nn23)c1	3.6	-5.6	3.7	0.3	2.0	1.2	nt	nt
O=C(NCc1cccnc1)/C(=C\c1ccc(-c2ccc(Cl)c(Cl)c2)o1)S(=O)(=O)c1ccccc1	nt	8.9	27.1	15.3	40.7*	-0.1	41.8*	-1.5
Cc1ccc(S(=O)(=O)NN=C(c2ccccc2)c2cccs2)cc1	nt	4.7	-2.3	nt	3.6	-0.8	nt	nt
COc1ccc(COc2cc(-c3cccc(OC)c3)nc3ccc(N)cc23)cc1	-8.5	4.2	-9.5	-4.6	30.9*	-1.3	11.5	14.8*
CSCCC(C(=O)NC1CCCC1)n1c(-c2ccncc2)nc2ccccc21 (configuration not stated)	nt	nt	nt	nt	-4.8	nt	nt	nt
O=C(COc1ccccc1)NC1CCS(=O)(=O)C1 (configuration not stated)	0.4	-3.5	6.5	-4.6	6.4	-0.2	nt	nt
CCOC(=O)c1ccc(NC(=O)CSc2nnc(-c3cccs3)n2CC)cc1	-1.1	-0.9	6.3	-4.7	-2.9	2.1	nt	nt
COc1ccc(C(C(=O)Nc2ccc3c(c2)OCCO3)n2c(=O)c(-c3cc4ccccc4[nH]3)nc3ccccc32)cc1 (configuration not stated)	nt	nt	nt	nt	44.8*	nt	42.6*	65.2*
O=[N+]([O-])c1ccc(Sc2nc3ccccc3o2)c([N+](=O)[O-])c1	-6.1	7.3	16.7	1.5	30.3*	-4.2	59.5*	-0.6
CN(C)c1ccc(C=c2c3ccccc3n3c2cc(-c2ccc(Cl)cc2)[n+]3C)cc1	nt	-2.3	8.8	nt	24.6*	1.5	23.3*	22.7*
O=C(c1ccccc1)N1CCN(CC(O)COCC2CC=CCC2)CC1 (configuration not stated)	-0.4	-7.0	-0.9	10.1	-2.2	-1.2	nt	nt
Cc1ccc(NCC(=O)N2CCN(S(=O)(=O)c3ccccc3)CC2)cc1F	4.5	-4.3	11.4	nt	-4.8	-1.4	nt	nt
SMILES	MIN6 prolif	TLR9-MyD88 inh	MC4R antagonist	TLR4 MyD88 comp	NOD2 RIPK2 PPI	MC4R ag barr	NOD2 RIPK2 conf	NOD2 BLA counter
O=C(CSc1nc2ncc(Br)cc2[nH]1)c1ccc([N+](=O)[O-])cc1	-6.9	-5.8	2.0	4.0	21.7*	3.8	13.4	-4.9
COc1cc(NC(=O)C2=C(N3CCOCC3)/C(=C\c3ccc(N(C)C)cc3)CCC2)cc(OC)c1OC	-5.0	7.6	-15.1	6.2	-14.3	2.1	nt	nt
COc1cc(-c2cnc3c(NC=O)cc(-c4ccc(C)cc4)cn23)cc(OC)c1OC	nt	nt	-34.2	nt	-2.8	-0.4	nt	nt
COC(=O)Nc1ccc(S(=O)(=O)NNC(=O)c2c(O)c3ccccc3n(C)c2=O)cc1	-1.8	-4.9	-1.1	nt	-5.3	-3.8	nt	nt
CCCCn1c2nc3ccccc3nc2c2c(=N)oc(C)nc21	nt	1.6	2.2	nt	-5.0	-0.3	nt	nt
CC(C)(C)OC(=O)NCCCCCNC(=O)c1[nH]cnc1C(=O)Nc1ccon1	0.7	-1.4	-14.8	nt	5.7	-1.9	nt	nt
O=C(Nc1ccc(Cl)cc1)c1ccc2c(c1)S(=O)(=O)c1ccccc1C2=O	-3.2	-0.3	13.0	nt	5.9	-0.1	nt	nt
Nc1cc2c(cc1Cl)-c1ccc([N+](=O)[O-])cc1C2=NO	nt	-0.2	21.8	nt	21.6*	-0.5	18.4	26.2*
O=C1C(Cl)=C(NC(=O)c2ccccc2)C(=O)C(Cl)=C1NC(=O)c1ccccc1	-6.0	7.2	-29.2	nt	53.8*	-3.4	67.8*	36.6*
C/C(=N\Nc1ccc([N+](=O)[O-])cc1)c1cccc(N)c1	0.4	10.9	-2.8	5.4	23.8*	-3.0	18.6	21.1*
COc1ccc(CNC(=O)COc2cc(=O)n(C)c3ccccc23)cc1	-3.0	-14.5	2.1	-2.1	24.6*	0.6	-2.0	-3.0
Cc1ccc(S(=O)(=O)N2CCOC2CNC(=O)C(=O)NCc2ccc(Cl)cc2)cc1 (configuration not stated)	-5.3	-9.8	7.2	nt	-6.1	-1.9	nt	nt
Cc1ccc(C)c(Cn2c3ccccc3c3cnn(CC(=O)NCCCN4CCCCC4)c(=O)c32)c1	-6.9	-7.6	2.1	nt	21.1*	-2.6	14.0	-0.2
CN(C)c1ccc(/C=C2\SC(=O)N(CCc3nnc(N)s3)C2=O)cc1	-4.0	4.7	-14.0	nt	23.8*	1.6	21.9*	13.4*
COc1ccc(OC)c(/C=C/C(=O)OCC(=O)N2C(C)CCCC2C)c1 (configuration not stated)	-3.0	1.1	-2.0	nt	21.4*	-1.2	5.2	0.1
